Each block holds one compound with its values, some of them ahead of it. Active and inactive are the calls of the source. The calls are words filed in the database; no cut-off is given here.
Key:
[1] = Cmax in fat of CD-1 female mouse at 10 mg/kg, ip single dose by LC-MS/MS analysis; conditions: CD-1, mouse
[2] = AUC in lung of CD-1 female mouse at 10 mg/kg, ip single dose by LC-MS/MS analysis; conditions: CD-1, mouse
[3] = AUC in plasma of CD-1 female mouse at 10 mg/kg, ip single dose by LC-MS/MS analysis; conditions: CD-1, mouse
[4] = Cmax in plasma of CD-1 female mouse at 10 mg/kg, ip single dose by LC-MS/MS analysis; conditions: CD-1, mouse
[5] = Cmax in lung of CD-1 female mouse at 10 mg/kg, ip single dose by LC-MS/MS analysis; conditions: CD-1, mouse
[6] = AUC in fat of CD-1 female mouse at 10 mg/kg, ip single dose by LC-MS/MS analysis; conditions: CD-1, mouse
[7] = Drug metabolism in human NCI-H2122 cells assessed as (R)-4-(amino(phenyl)methyl)-N-(6-hydroxybenzo[d]thiazol-2-yl)-benzamide formation at 100 nM by LC-MS/MS analysis; type: ADME, cell-based; conditions: nci-h2122, 0.1 µM
Outline: (§1)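 H2122 and H1155 pLVX (empty vector) cells, 4000/well, adhered overnight. Then fresh medium with 100 nM prodrug, ±1 μM HET0016 (CYP4A/4F inhibitor), at 37 °C, 5% CO2. At varying times, cells and medium lysed and protein-precipitated with 2 volumes methanol/0.2% formic acid containing internal standard, then spun at 16,000g for 5 min. Parent and demethylated metabolite quantified by LC-MS/MS against standard curves in blank cell lysates.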

[8] = Drug level in tumor of nod-SCID mouse xenografted with human NCI-H2122 cells at 20 mg/kg, ip single dose and measured after 7 hrs by LC-MS/MS analysis; conditions: read-out: Drug uptake
[9] = Drug level in plasma of normal chow diet fed nod-SCID mouse xenografted with NCI-H2122 cells at 20 mg/kg, ip QD for 3 weeks and measured 3 hrs after final dose by LC-MS/MS analysis; type: ADME, organism-based
Outline: (§2)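 Xenografted NOD-SCID mice on control or fat-free diet, dosed for three weeks, euthanized 3 h after the last dose. Plasma and tumor homogenate (3 volumes PBS) mixed with 2 volumes acetonitrile or methanol with 0.15% formic acid and internal standard, then centrifuged. Drug form quantified by LC-MS/MS against spiked blank-matrix standard curves.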

[10] = Drug level in tumor of normal chow diet fed nod-SCID mouse xenografted with NCI-H2122 cells at 20 mg/kg, ip QD for 3 weeks and measured 3 hrs after final dose by LC-MS/MS analysis; type: ADME, organism-based, Neoplasm; conditions: read-out: Drug uptake
Outline: as §2

[11] = Toxicity in normal chow diet fed nod-SCID mouse xenografted with NCI-H2122 cells assessed as effect on behavior at 20 mg/kg, ip QD for 3 weeks; type: organism-based; conditions: in vivo, 504 h
[12] = Toxicity in normal chow diet fed nod-SCID mouse xenografted with NCI-H2122 cells assessed as effect on body weight at 10 mg/kg, ip BID for 3 weeks; type: organism-based; conditions: in vivo, 504 h
[13] = Toxicity in normal chow diet fed nod-SCID mouse xenografted with NCI-H2122 cells assessed as body weight loss at 20 mg/kg, ip QD for 3 weeks (reference value: <5%); type: organism-based; conditions: in vivo, 504 h
[14] = Toxicity in fat-free diet fed nod-SCID mouse xenografted with NCI-H2122 cells assessed as body weight loss at 20 mg/kg, ip QD for 3 weeks (reference value: <5%); type: organism-based; conditions: in vivo, 504 h
[15] = Drug level in plasma of fat-free diet fed nod-SCID mouse xenografted with NCI-H2122 cells at 20 mg/kg, ip QD for 3 weeks and measured 3 hrs after final dose by LC-MS/MS analysis; type: ADME, organism-based
Outline: as §2

[16] = Toxicity in fat-free diet fed nod-SCID mouse xenografted with NCI-H2122 cells assessed as effect on appearance at 20 mg/kg, ip QD for 3 weeks; type: organism-based; conditions: in vivo, 504 h
[17] = Toxicity in fat-free diet fed nod-SCID mouse xenografted with NCI-H2122 cells assessed as effect on body weight at 20 mg/kg, ip QD for 3 weeks; type: organism-based; conditions: in vivo, 504 h
[18] = Drug metabolism in human NCI-H1155 cells assessed as (R)-4-(amino(phenyl)methyl)-N-(6-hydroxybenzo[d]thiazol-2-yl)-benzamide formation at 100 nM by LC-MS/MS analysis; type: ADME, cell-based; conditions: nci-h1155, 0.1 µM
Outline: as §1

[19] = Drug level in tumor of fat-free diet fed nod-SCID mouse xenografted with NCI-H2122 cells at 20 mg/kg, ip QD for 3 weeks and measured 3 hrs after final dose by LC-MS/MS analysis; type: ADME, organism-based, Neoplasm; conditions: read-out: Drug uptake
Outline: as §2

[20] = system: NCI-H2122; experiment: Antitumor activity against human NCI-H2122 cells xenografted in nod-SCID mouse fed fat-free diet at 20 mg/kg, ip QD for 3 weeks; type: functional, organism-based
Outline: (§3)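 Female NOD-SCID mice, 6–8 weeks, on control diet (4.1% soybean-oil fat) or fat-free diet (0.1% fat). Three days later, 5 × 10⁶ H2122 cells injected subcutaneously into the left flank. At ~100 mm³, randomized to groups of six. Dosing 10 mg/kg BID, 20 mg/kg QD, or vehicle BID (10% DMSO, 10% Kolliphor EL, 80% 50 mM lactic acid pH 3.6) for three weeks. Caliper measurements twice weekly; volume = length × width² × π/6.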

[21] = Toxicity in fat-free diet fed nod-SCID mouse xenografted with NCI-H2122 cells assessed as effect on behavior at 10 mg/kg, ip BID for 3 weeks; type: organism-based; conditions: in vivo, 504 h
[22] = Toxicity in normal chow diet fed nod-SCID mouse xenografted with NCI-H2122 cells assessed as effect on behavior at 10 mg/kg, ip BID for 3 weeks; type: organism-based; conditions: in vivo, 504 h
[23] = Toxicity in fat-free diet fed nod-SCID mouse xenografted with NCI-H2122 cells assessed as effect on behavior at 20 mg/kg, ip QD for 3 weeks; type: organism-based; conditions: in vivo, 504 h
[24] = Toxicity in fat-free diet fed nod-SCID mouse xenografted with NCI-H2122 cells assessed as effect on body weight at 10 mg/kg, ip BID for 3 weeks; type: organism-based; conditions: in vivo, 504 h
[25] = Toxicity in normal chow diet fed nod-SCID mouse xenografted with NCI-H2122 cells assessed as effect on body weight at 20 mg/kg, ip QD for 3 weeks; type: organism-based; conditions: in vivo, 504 h
[26] = Half life in human NCI-H1155 cells at 100 nM by LC-MS/MS analysis; type: ADME, cell-based
Outline: as §1

[27] = system: NCI-H2122; experiment: Antitumor activity against human NCI-H2122 cells xenografted in nod-SCID mouse fed normal chow diet at 10 mg/kg, ip BID for 3 weeks; type: functional, organism-based
Outline: as §3

[28] = system: NCI-H2122; experiment: Antitumor activity against human NCI-H2122 cells xenografted in nod-SCID mouse fed fat-free diet at 10 mg/kg, ip BID for 3 weeks; type: functional, organism-based
Outline: as §3

[29] = Toxicity in fat-free diet fed nod-SCID mouse xenografted with NCI-H2122 cells assessed as body weight loss at 10 mg/kg, ip BID for 3 weeks (reference value: <5%); type: organism-based; conditions: in vivo, 504 h
[30] = Half life in human NCI-H2122 cells at 100 nM in presence of CYP4F inhibitor HET0016 by LC-MS/MS analysis; type: ADME, cell-based; conditions: with HET0016 (CYP4F inhibitor), concentration not stated
Outline: as §1

[31] = Half life in human NCI-H2122 cells at 100 nM by LC-MS/MS analysis; type: ADME, cell-based
Outline: as §1

[32] = Toxicity in fat-free diet fed nod-SCID mouse xenografted with NCI-H2122 cells assessed as effect on appearance at 10 mg/kg, ip BID for 3 weeks; type: organism-based; conditions: in vivo, 504 h
[33] = system: NCI-H2122; experiment: Antitumor activity against human NCI-H2122 cells xenografted in nod-SCID mouse fed normal chow diet at 20 mg/kg, ip QD for 3 weeks; type: functional, organism-based
Outline: as §3

[34] = Toxicity in normal chow diet fed nod-SCID mouse xenografted with NCI-H2122 cells assessed as body weight loss at 10 mg/kg, ip BID for 3 weeks (reference value: <5%); type: organism-based; conditions: in vivo, 504 h
[35] = Toxicity in normal chow diet fed nod-SCID mouse xenografted with NCI-H2122 cells assessed as effect on appearance at 10 mg/kg, ip BID for 3 weeks; type: organism-based; conditions: in vivo, 504 h
[36] = Drug metabolism in human NCI-H2122 cells assessed as (R)-4-(amino(phenyl)methyl)-N-(6-hydroxybenzo[d]thiazol-2-yl)-benzamide formation at 100 nM by in presence of CYP4F inhibitor HET0016 LC-MS/MS analysis; type: ADME, cell-based; conditions: nci-h2122, 0.1 µM
Outline: as §1

[37] = Toxicity in normal chow diet fed nod-SCID mouse xenografted with NCI-H2122 cells assessed as effect on appearance at 20 mg/kg, ip QD for 3 weeks; type: organism-based; conditions: in vivo, 504 h

Compound: COc1ccc2nc(NC(=O)c3ccc(C(=O)c4ccccc4)cc3)sc2c1
Cmax [1]: 90 µM
AUC at 504 h [2]: 2.6 µM·h
AUC at 504 h [3]: 0.6 µM·h
Cmax [4]: 0.3 µM
Cmax [5]: 0.9 µM

Compound: N[C@H](c1ccccc1)c1ccc(C(=O)Nc2nc3ccccc3s2)cc1
Drug metabolism [7]: Metabolite_Detected

Compound: COc1ccc2nc(NC(=O)c3ccc(C(N)c4ccccc4)cc3)sc2c1 (racemic)
concentration at 7 h [8]: 7 µM
AUC at 504 h [6]: 77 µM·h
Cmax [1]: 94 µM
AUC at 504 h [2]: 160 µM·h
AUC at 504 h [3]: 3 µM·h
Cmax [4]: 1.5 µM
Cmax [5]: 61 µM

Second part, led by results:

AUC at 504 h [6]: 70 µM·h
Cmax [1]: 120 µM
AUC at 504 h [2]: 17 µM·h
AUC at 504 h [3]: 9.6 µM·h
Cmax [4]: 11 µM
Cmax [5]: 26 µM
Compound: COc1ccc2nc(NC(=O)c3ccc(C(O)c4ccccn4)cc3)sc2c1 (racemic)

concentration at 3 h [9]: > 5 µM
concentration at 3 h [10]: > 5 µM
concentration at 3 h [15]: > 5 µM
Drug metabolism [18]: Metabolite_Notdetected
concentration at 3 h [19]: > 5 µM
half-life at 0.1 µM [26]: > 48 h
AUC at 504 h [3]: 1.6 µM·h
half-life at 0.1 µM [30]: > 48 h
half-life at 0.1 µM [31]: 19 h
Drug metabolism [7]: Metabolite_Detected
Drug metabolism [36]: Metabolite_Notdetected
Cmax [4]: 0.9 µM
Compound: COc1ccc2nc(NC(=O)c3ccc([C@H](N)c4ccccc4)cc3)sc2c1
Activity [11]: Non-Toxic
Activity [12]: Non-Toxic
Activity [13]: 5%
Activity [14]: 7%
Activity [16]: Non-Toxic
Activity [17]: Non-Toxic
Activity [20]: Active
Activity [21]: Non-Toxic
Activity [22]: Non-Toxic
Activity [23]: Non-Toxic
Activity [24]: Non-Toxic
Activity [25]: Non-Toxic
Activity [27]: Active
Activity [28]: Active
Activity [29]: 17%
Activity [32]: Non-Toxic
Activity [33]: Active
Activity [34]: 13%
Activity [35]: Non-Toxic
Activity [37]: Non-Toxic

Source: ChEMBL document CHEMBL4622978, “Tumor-Activated Benzothiazole Inhibitors of Stearoyl-CoA Desaturase” (J Med Chem, 2020)
